Assay results reported in ChEMBL document CHEMBL4342456, “Preventing Morphine-Seeking Behavior through the Re-Engineering of Vincamine's Biological Activity” (J Med Chem, 2020).

Experiments:
[1] = target: T1, Glucose-dependent insulinotropic receptor (Homo sapiens) (UniProt Q8TDV5); assay: Antagonist activity at human GPR119 assessed as inhibition in oleoylethanolamide-induced beta-arrestin 2 recruitment at 20 uM incubated for 30 mins followed by oleoylethanolamide addition and measured after 90 or 180 mins by pathhunter beta-arrestin assay relative to control
T1 sequence (whole entry): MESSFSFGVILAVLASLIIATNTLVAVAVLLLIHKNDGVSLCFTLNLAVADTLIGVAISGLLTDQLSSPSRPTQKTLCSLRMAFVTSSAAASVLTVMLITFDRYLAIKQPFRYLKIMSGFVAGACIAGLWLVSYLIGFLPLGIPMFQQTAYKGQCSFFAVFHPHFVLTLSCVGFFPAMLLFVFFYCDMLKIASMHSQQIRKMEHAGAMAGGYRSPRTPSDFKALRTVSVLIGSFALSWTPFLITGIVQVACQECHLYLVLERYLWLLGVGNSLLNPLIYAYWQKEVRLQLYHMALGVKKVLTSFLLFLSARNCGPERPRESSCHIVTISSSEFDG
Method in brief: (§1)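 PathHunter beta-arrestin recruitment, antagonist mode, run at DiscoverX. Cells seeded and held at 37 °C, then preincubated with test sample for 30 min at 37 °C or room temperature (1% vehicle). Agonist then added at EC80 for 90 or 180 min. IC50 comes from concentration–response runs in the same format.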

[2] = target: C-X-C chemokine receptor type 4 (Homo sapiens) (UniProt P61073); assay: Antagonist activity at human Gi/o-coupled CXCR4 expressed in mouse C2C12 cells assessed as inhibition in CXCL12-induced beta-arrestin 2 recruitment at 20 uM incubated for 30 mins followed by CXCL12 addition and measured after 90 or 180 mins by pathhunter beta-arrestin assay relative to control; format: cell-based; method in brief: as §1
[3] = target: T2, Orexin receptor type 2 (Homo sapiens, UniProt O43614); assay: Antagonist activity at human Gq-coupled HCRTR2 expressed in CHOK1 cells assessed as inhibition in Orexin A-induced beta-arrestin 2 recruitment incubated for 30 mins followed by Orexin A addition and measured after 90 or 180 mins by pathhunter beta-arrestin assay; format: cell-based
T2 sequence (O43614 whole entry): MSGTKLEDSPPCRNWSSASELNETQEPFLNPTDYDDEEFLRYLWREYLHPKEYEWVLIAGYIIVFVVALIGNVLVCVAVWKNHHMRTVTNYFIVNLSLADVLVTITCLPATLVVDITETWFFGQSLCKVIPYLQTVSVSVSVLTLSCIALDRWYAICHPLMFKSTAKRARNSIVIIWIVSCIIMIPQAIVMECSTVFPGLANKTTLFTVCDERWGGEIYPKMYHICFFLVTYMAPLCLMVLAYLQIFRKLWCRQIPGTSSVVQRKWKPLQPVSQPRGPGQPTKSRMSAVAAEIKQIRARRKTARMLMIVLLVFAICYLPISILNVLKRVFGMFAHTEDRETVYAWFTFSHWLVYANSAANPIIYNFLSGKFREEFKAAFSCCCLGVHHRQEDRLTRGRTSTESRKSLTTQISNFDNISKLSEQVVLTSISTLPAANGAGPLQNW
Method in brief: as §1, with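 “min. […]” for “min.”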

[4] = target: T3, Muscarinic acetylcholine receptor M4 (Homo sapiens, UniProt P08173); assay: (§2) Antagonist activity at human Gs/Gi/o-coupled CHRM4 expressed in CHOK1 cells assessed as inhibition in acetylcholine-induced beta-arrestin 2 recruitment incubated for 30 mins followed by acetylcholine addition and measured after 90 or 180 mins by pathhunter beta-arrestin assay; format: cell-based
T3 sequence (P08173 whole entry): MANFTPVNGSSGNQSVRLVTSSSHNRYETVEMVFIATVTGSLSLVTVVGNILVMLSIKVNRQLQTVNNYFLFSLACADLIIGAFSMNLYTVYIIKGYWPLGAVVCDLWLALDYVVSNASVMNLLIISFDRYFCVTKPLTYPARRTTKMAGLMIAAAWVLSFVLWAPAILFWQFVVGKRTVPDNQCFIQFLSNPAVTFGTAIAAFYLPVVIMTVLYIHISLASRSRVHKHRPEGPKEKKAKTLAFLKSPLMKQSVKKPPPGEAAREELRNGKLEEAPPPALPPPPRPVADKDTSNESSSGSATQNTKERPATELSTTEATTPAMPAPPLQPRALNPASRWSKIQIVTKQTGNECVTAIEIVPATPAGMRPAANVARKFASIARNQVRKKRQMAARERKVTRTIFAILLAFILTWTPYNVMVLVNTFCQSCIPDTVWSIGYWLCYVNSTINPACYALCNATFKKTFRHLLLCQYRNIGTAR
Method in brief: as §1, with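 “min. […]” for “min.”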

[5] = target: Cannabinoid receptor 1 (Homo sapiens, UniProt P21554); assay: Antagonist activity at human Gi/o-coupled CNR1 expressed in CHOK1 cells assessed as inhibition in CP55940-induced beta-arrestin 2 recruitment at 20 uM incubated for 30 mins followed by CP55940 addition and measured after 90 or 180 mins by pathhunter beta-arrestin assay relative to control; format: cell-based; method in brief: as §1
[6] = target: T4, Muscarinic acetylcholine receptor M4 (Homo sapiens) (UniProt P08173); assay: as §2, with “recruitment at 20 uM” for “recruitment”, “assay relative to control” for “assay”; format: cell-based; method in brief: as §1
T4 sequence (whole entry): T3 sequence (P08173 whole entry)

Cannabinoid receptor 1, sequence (P21554 whole entry): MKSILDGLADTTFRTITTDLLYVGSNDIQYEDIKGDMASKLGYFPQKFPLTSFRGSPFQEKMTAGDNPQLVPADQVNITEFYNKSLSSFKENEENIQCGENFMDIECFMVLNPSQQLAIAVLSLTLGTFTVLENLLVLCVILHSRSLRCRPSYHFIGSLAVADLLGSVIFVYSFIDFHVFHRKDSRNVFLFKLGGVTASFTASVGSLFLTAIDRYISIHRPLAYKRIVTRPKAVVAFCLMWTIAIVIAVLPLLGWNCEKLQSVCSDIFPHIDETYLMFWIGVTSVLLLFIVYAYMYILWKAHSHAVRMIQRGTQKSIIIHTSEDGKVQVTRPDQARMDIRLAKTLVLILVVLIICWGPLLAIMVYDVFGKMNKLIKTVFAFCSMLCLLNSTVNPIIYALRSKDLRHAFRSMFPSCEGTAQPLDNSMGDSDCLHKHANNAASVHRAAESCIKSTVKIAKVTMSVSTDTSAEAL
C-X-C chemokine receptor type 4 (Homo sapiens), sequence (P61073 whole entry): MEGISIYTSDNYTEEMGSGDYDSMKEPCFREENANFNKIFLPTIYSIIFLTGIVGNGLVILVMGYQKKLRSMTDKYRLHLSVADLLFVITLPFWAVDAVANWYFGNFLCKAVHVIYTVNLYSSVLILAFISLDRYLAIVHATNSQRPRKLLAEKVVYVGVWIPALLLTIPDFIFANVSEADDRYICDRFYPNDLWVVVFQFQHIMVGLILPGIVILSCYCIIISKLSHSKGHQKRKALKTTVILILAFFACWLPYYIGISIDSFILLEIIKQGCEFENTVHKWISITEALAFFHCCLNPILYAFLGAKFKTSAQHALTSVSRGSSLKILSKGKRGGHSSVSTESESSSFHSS

For `CC[C@@]12CCCN3CCc4c([nH]c5ccccc45)[C@]31N(Cc1cn(Cc3ccccc3)nn1)C(=O)C2`, which inhibition [1] is on record?
Its inhibition is 30%.

What about the inhibition [2] of the same compound?
The inhibition was 34%.

And the IC50 [3]?
Its IC50 is 2.26 µM.

What about the IC50 [4] of the same compound?
The IC50 was 12.5 µM.

And the inhibition [5]?
The inhibition was 48%.

And the inhibition [6]?
Its inhibition is 75%.
